How the values were obtained:
[1] = biological target: T1, 5-hydroxytryptamine receptor 1A (Rattus norvegicus) (UniProt P19327); test: Induction of clear-cut 5-HT motor syndrome in reserpine (5 mg/kg, sc) pretreated rats at the dose of 32 micro mol/kg; assay type: functional, organism-based
T1 sequence (whole entry): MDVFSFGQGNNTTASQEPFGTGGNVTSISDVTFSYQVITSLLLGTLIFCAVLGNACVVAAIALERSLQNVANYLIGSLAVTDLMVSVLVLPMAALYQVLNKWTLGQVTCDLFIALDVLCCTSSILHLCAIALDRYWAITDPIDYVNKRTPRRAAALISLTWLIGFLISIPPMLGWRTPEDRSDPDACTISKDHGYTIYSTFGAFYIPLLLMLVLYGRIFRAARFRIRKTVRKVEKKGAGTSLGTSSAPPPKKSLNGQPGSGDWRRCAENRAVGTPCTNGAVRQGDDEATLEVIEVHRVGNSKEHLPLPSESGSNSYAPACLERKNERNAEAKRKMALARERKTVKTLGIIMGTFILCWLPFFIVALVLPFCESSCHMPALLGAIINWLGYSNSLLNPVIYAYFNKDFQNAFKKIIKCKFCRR

[2] = biological target: T1, 5-hydroxytryptamine receptor 1A (Rattus norvegicus); test: 5-HT (serotonin) turnover in rat hippocampus (p<0.01); assay type: functional, tissue-based
How it was run: (§1)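 Rats dosed sc (screening dose typically 32 µmol/kg, in 0.9% NaCl, 2 mL/kg); decapitated 5-10 min after the 30-min rating, […]. Hippocampus dissected and frozen. 5-HIAA/5-HT ratio measured by HPLC with electrochemical detection (+0.85 V) after perchloric acid homogenisation. Reported as percent of saline control, mean ± SEM, n = 4-6 per group; ANOVA with Tukey test.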

[3] = biological target: T1, 5-hydroxytryptamine receptor 1A (Rattus norvegicus); test: Induction of clear-cut 5-HT motor syndrome in normal rats at the dose of 32 micro mol/kg; assay type: functional
[4] = biological target: T1, 5-hydroxytryptamine receptor 1A (Rattus norvegicus); test: Effect of 5-HT accumulation in rat hippocampus at the dose of 32 umol/kg (p<0.01); assay type: functional, tissue-based
How it was run: (§2)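 Test compound given sc in 0.9% NaCl. NSD 1015 (287 µmol/kg sc) given 30 min later to inhibit aromatic L-amino acid decarboxylase; rats decapitated after a further 30 min. Hippocampus and striatum stored at -40 °C for up to 1 week. Perchloric acid homogenates with α-methyl-5-hydroxytryptophan internal standard; 5-HTP and DOPA measured by HPLC-EC. Percent of control, means ± SEM; ANOVA with Tukey test.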

[5] = biological target: T2, Dopamine receptor (Rattus norvegicus) (UniProt P25115+P19020+P30729+P18901+P61169); test: Dopamine (DA) turnover in rat corpus striatum; assay type: functional, tissue-based
How it was run: (§3)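 Rats given compound sc in 0.9% NaCl (screening dose typically 32 µmol/kg); decapitated about 30 min after dosing. Hippocampus and corpus striatum dissected and frozen. Perchloric acid homogenates analysed by HPLC with electrochemical detection. Turnover taken as 5-HIAA/5-HT or DOPAC/DA, expressed as percent of saline control. Means ± SEM; n = 5-7 controls, 4-6 treated. ANOVA with Tukey test.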

[6] = biological target: T2, Dopamine receptor (Rattus norvegicus); test: Effect of accumulation of DOPA in rat striatum at the dose of 32 umol/kg; assay type: functional, tissue-based; how it was run: as §2
[7] = biological target: T1, 5-hydroxytryptamine receptor 1A (Rattus norvegicus); test: Number of rats displaying the 5-HT syndrome or leaving the cage out of the number of rats tested; assay type: functional
[8] = biological target: T3, 5-hydroxytryptamine receptor 1A (Rattus norvegicus, UniProt P19327); test: Binding affinity of 5-hydroxytryptamine 1A receptor using [3H]-8-OH-DPAT as radioligand.
T3 sequence (P19327 whole entry): T1 sequence (whole entry)
How it was run: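 Membranes from cortex and hippocampus of male Sprague-Dawley rats, pooled from at least six rats, preincubated with 10 µM pargyline. Assay used 2 nM [3H]-8-OH-DPAT, test compound at 1-300 nM and 5 mg/mL tissue in 50 mM Tris-HCl with 4.0 mM CaCl2 and 5.7 mM ascorbate, pH 7.5. Incubated 10 min at 37 °C, filtered on GF/B, scintillation counted.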

[9] = test system: Rattus norvegicus; test: Change in body temperature of rats upon administration after 30 minutes (p<0.01); assay type: functional
How it was run: (§4)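 Colonic temperature taken with an electrical thermometer probe 3.5 cm deep, before and 30 min after sc injection in saline. Change reported in °C as mean ± SEM; animal numbers as in the cage-leaving test. ANOVA with Tukey test.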

[10] = biological target: T1, 5-hydroxytryptamine receptor 1A (Rattus norvegicus); test: 5-HT (serotonin) turnover in rat hippocampus; assay type: functional, tissue-based; how it was run: as §3
[11] = test system: Rattus norvegicus; test: Induction of clear-cut 5-HT motor syndrome in reserpine (5 mg/Kg, sc) pretreated rats at the dose of 10 uM/Kg; assay type: functional
[12] = test system: Rattus norvegicus; test: Induction of clear-cut 5-HT motor syndrome in normal rats at the dose of 10 uM/Kg; assay type: functional
[13] = test system: Rattus norvegicus; test: Change in body temperature of rats upon administration after 30 minutes; assay type: functional; how it was run: as §4
[14] = species: Rattus norvegicus; test: Dopamine (DA) turnover in rat corpus striatum (p<0.01); assay type: functional; how it was run: as §3
[15] = test system: Rattus norvegicus; test: Induction of clear-cut 5-HT motor syndrome in reserpine (5 mg/Kg, sc) pretreated rats at the dose of 1 uM/Kg; assay type: functional
[16] = test system: Rattus norvegicus; test: Induction of clear-cut 5-HT motor syndrome in normal rats at the dose of 1 uM/Kg; assay type: functional
[17] = biological target: T1, 5-hydroxytryptamine receptor 1A (Rattus norvegicus); test: Induction of clear-cut 5-HT motor syndrome in reserpine (5 mg/Kg, sc) pretreated rats at the dose of 32 uM/Kg; assay type: functional, organism-based
[18] = biological target: T1, 5-hydroxytryptamine receptor 1A (Rattus norvegicus); test: 5-HT (serotonin) turnover in rat hippocampus (p<0.05); assay type: functional, tissue-based; how it was run: as §1
[19] = test system: Rattus norvegicus; test: Induction of clear-cut 5-HT motor syndrome in reserpine (5 mg/kg, sc) pretreated rats at the dose of 10 micro mol/kg; assay type: functional
[20] = test system: Rattus norvegicus; test: Effect of accumulation of DOPA in rat striatum at the dose of 0.32 umol/kg (p<0.01); assay type: functional; how it was run: as §2
[21] = test system: Rattus norvegicus; test: Effect of DOPA accumulation in rat striatum at the dose of 0.32 umol/kg (p<0.01); assay type: functional; how it was run: as §2
[22] = test system: Rattus norvegicus; test: Induction of clear-cut 5-HT motor syndrome in normal rats at the dose of 10 micro mol/kg; assay type: functional
[23] = species: Rattus norvegicus; test: Dopamine (DA) turnover in rat corpus striatum (p<0.05); assay type: functional; how it was run: as §3
[24] = test system: Rattus norvegicus; test: Induction of clear-cut 5-HT motor syndrome in normal rats at the dose of 30 micro mol/kg; assay type: functional
[25] = test system: Rattus norvegicus; test: Effect of DOPA accumulation in rat striatum at the dose of 32 umol/kg; assay type: functional; how it was run: as §2
[26] = test system: Rattus norvegicus; test: Induction of clear-cut 5-HT motor syndrome in normal rats at the dose of 32 umol/kg; assay type: functional

In the case of `C#Cc1cccc2c1C[C@@H](N(CCC)CCC)CC2`, the Behavioral effect [1] is reported as 4, the Turnover [2] is reported as 66 and the Behavioral effect [3] is reported as 4. For the same compound, the Accumulation [4] was 31, the Turnover [5] was 82 and the Accumulation [6] was 95. For the same compound, the No. of rats [7] was 0, the Ki [8] was 16 nM and the Temperature [9] was -2.8.

Work on `CCCN(CCC)[C@H]1CCc2cccc(C)c2C1` yielded a Behavioral effect [1] of 0, a Behavioral effect [3] of 4 and an Accumulation [4] of 64. It also gave a Turnover [10] of 79, a Turnover [5] of 80 and an Accumulation [6] of 119. For the same compound, the No. of rats [7] was 0 and the Temperature [9] was -2.3.

In the case of `CCCN(CCC)[C@H]1CCc2cccc(C(=O)OC)c2C1`, the Behavioral effect [11] is reported as 4, the Turnover [10] is reported as 59 and the Turnover [5] is reported as 98. For the same compound, the No. of rats [7] was 0, the Behavioral effect [12] was 4 and the Temperature [13] was -2.5.

For `CCCN(CCC)[C@H]1CCc2ccccc2C1`, the Behavioral effect [1] was 0, the Behavioral effect [3] was 5 and the Turnover [10] was 104. For the same compound, the No. of rats [7] was 5, the Turnover [14] was 62 and the Temperature [9] was -1.6.

With `CCCN(CCC)C1CCc2cccc(C)c2C1` (racemic) the Ki [8] was 42 nM.

Compound `CCCN(CCC)C1CCc2cccc(C(C)=O)c2C1` (racemic) has a Behavioral effect [15] of 4 and a Ki [8] of 0.9 nM.

`CCCN(CCC)[C@H]1CCc2cccc(C(C)=O)c2C1` showed a Behavioral effect [15] of 4, a Turnover [10] of 71 and a Turnover [5] of 111. The No. of rats [7] was 0, the Temperature [13] was -2.1 and the Behavioral effect [16] was 4.

Work on `CCCCC(=O)c1cccc2c1CC(N(CCC)CCC)CC2` (racemic) yielded a Behavioral effect [17] of 4 and a Ki [8] of 19 nM.

In the case of `CCCN(CCC)C1CCc2cccc(OS(=O)(=O)C(F)(F)F)c2C1` (racemic), the Behavioral effect [1] is reported as 0.

Compound `CCCN(CCC)[C@H]1CCc2cccc(O)c2C1` has a Turnover [18] of 72, a Behavioral effect [19] of 5 and a Turnover [5] of 106. It also gave a No. of rats [7] of 0, an Accumulation [20] of 94 and an Accumulation [21] of 94. The Behavioral effect [22] was 4 and the Temperature [9] was -2.

Work on `CCCN(CCC)[C@@H]1CCc2cccc(OC)c2C1` yielded a Turnover [23] of 70, a Turnover [2] of 66 and a No. of rats [7] of 0. The Behavioral effect [24] was 4 and the Temperature [9] was -1.5.

Work on `CCCN(CCC)C1CCc2cccc(C(=O)OC)c2C1` (racemic) yielded an Accumulation [25] of 59, an Accumulation [6] of 81 and a Behavioral effect [17] of 4. For the same compound, the Ki [8] was 2.4 nM.

`CCCN(CCC)[C@@H]1CCc2cccc(C#N)c2C1` gave a Behavioral effect [11] of 3 and a Ki [8] of 19 nM.

Compound `CCCN(CCC)[C@@H]1CCc2ccccc2C1` has a Behavioral effect [1] of 4, a Turnover [2] of 51 and a Behavioral effect [26] of 4. It also gave a No. of rats [7] of 4, a Turnover [14] of 77 and a Temperature [9] of -1.4.

Work on `CCCN(CCC)[C@H]1CCc2cccc(C#N)c2C1` yielded a Behavioral effect [17] of 4 and a Ki [8] of 37 nM.

— ChEMBL document CHEMBL1127085, “Derivatives of 2-(dipropylamino)tetralin: effect of the C8-substituent on the interaction with 5-HT1A receptors” (J Med Chem, 1993)
